Laboratory results from ChEMBL document CHEMBL1154715, “Identification of benzofuro[2,3-b]quinoline derivatives as a new class of antituberculosis agents” (Eur J Med Chem, 2010).
Values after ≈ are worked out from the molar mass of the structure shown.

How the values were obtained:
[1] = system: Mycobacterium tuberculosis; test: Antitubercular activity against Mycobacterium tuberculosis H37Rv ATCC 27294 by microplate Alamar blue assay; type: functional
In short: (§1)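 M. tuberculosis H37Rv (ATCC 27294) in BACTEC 12B medium; broth microdilution, Microplate Alamar Blue readout. MIC taken as lowest concentration giving 90% reduction in fluorescence versus controls.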

[2] = system: Vero; test: Cytotoxicity against african green monkey Vero cells after 72 hrs by MTT assay; type: cell-based, Chlorocebus sabaeus
[3] = Selectivity index, ratio of IC50 for african green monkey Vero cells to MIC for Mycobacterial tuberculosis H37Rv ATCC 27294; type: functional
In short: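 SI calculated as IC50/MIC, where MIC (H37Rv, Alamar Blue microdilution in BACTEC 12B medium) is the lowest concentration cutting fluorescence 90% versus controls.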

[4] = system: MCF7; test: Cytotoxicity against human MCF7 cells at 20 ug/ml after 48 hrs by SRB assay; type: functional
In short: (§2)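 MCF7, NCI-H460 and SF-268 cells were kept in RPMI-1640 with 5% fetal bovine serum, then seeded and preincubated in microtiter plates. Compound was added at two fixed concentrations and incubated for 48 h. The endpoint was sulforhodamine B protein staining, reported as percent growth of treated cells relative to untreated controls.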

[5] = system: MCF7; test: Cytotoxicity against human MCF7 cells at 4 ug/ml after 48 hrs by SRB assay; type: functional; in short: as §2
[6] = system: NCI-H460; test: Cytotoxicity against human NCI-H460 cells at 20 ug/ml after 48 hrs by SRB assay; type: functional; in short: as §2
[7] = system: NCI-H460; test: Cytotoxicity against human NCI-H460 cells at 4 ug/ml after 48 hrs by SRB assay; type: functional; in short: as §2
[8] = system: SF-268; test: Cytotoxicity against human SF268 cells at 20 ug/ml after 48 hrs by SRB assay; type: functional; in short: as §2
[9] = system: SF-268; test: Cytotoxicity against human SF268 cells at 4 ug/ml after 48 hrs by SRB assay; type: functional; in short: as §2
[10] = system: Mycobacterium tuberculosis; test: Antitubercular activity against Mycobacterium tuberculosis H37Rv ATCC 27294 at <0.2 ug/ml by microplate Alamar blue assay; type: functional; in short: as §1

## CNc1c2ccccc2nc2oc3ccccc3c12
[1]
  MIC: < 0.2 µg/mL
[2]
  IC50: 5.55 µg/mL (≈ 22.4 µM)
[3]
  Selectivity Index: >27.75
[4]
  Activity: 99%
[5]
  Activity: 100%
[6]
  Activity: 99%
[7]
  Activity: 102%
[8]
  Activity: 86%
[9]
  Activity: 98%

## c1ccc(Oc2c3ccccc3nc3oc4ccccc4c23)cc1
[1]
  MIC: > 100 µg/mL
[4]
  Activity: 64%
[5]
  Activity: 94%
[6]
  Activity: 91%
[7]
  Activity: 99%
[8]
  Activity: 108%
[9]
  Activity: 108%

## CC(=O)c1ccc(Nc2c3ccccc3nc3oc4ccccc4c23)cc1
[1]
  MIC: 14.6 µg/mL (≈ 41.3 µM)
[4]
  Activity: 49%
[5]
  Activity: 106%
[6]
  Activity: 20%
[7]
  Activity: 64%
[8]
  Activity: 63%
[9]
  Activity: 109%

## COc1cccc(Nc2c3ccccc3nc3oc4ccccc4c23)c1
[1]
  MIC: 17.8 µg/mL (≈ 52.4 µM)
[4]
  Activity: 84%
[5]
  Activity: 107%
[6]
  Activity: 46%
[7]
  Activity: 99%
[8]
  Activity: 60%
[9]
  Activity: 97%

## CN(C)c1c2ccccc2nc2oc3ccccc3c12
[1]
  MIC: < 0.2 µg/mL
[2]
  IC50: > 30 µg/mL
[3]
  Selectivity Index: >150
[4]
  Activity: 48%
[5]
  Activity: 87%
[6]
  Activity: 76%
[7]
  Activity: 108%
[8]
  Activity: 91%
[9]
  Activity: 102%

## CO[C@H]1/C=C/O[C@@]2(C)Oc3c(C)c(O)c4c(O)c(c(/C=N/N5CCN(C)CC5)c(O)c4c3C2=O)NC(=O)/C(C)=C\C=C\[C@H](C)[C@H](O)[C@@H](C)[C@@H](O)[C@@H](C)[C@H](OC(C)=O)[C@@H]1C [RIFAMPIN]
[1]
  MIC: 0.125 µg/mL (≈ 0.152 µM)
[2]
  IC50: 100 µg/mL (≈ 122 µM)
[3]
  Selectivity Index: 400

## CC(=O)c1ccc(Oc2c3ccccc3nc3oc4ccccc4c23)cc1
[1]
  MIC: > 100 µg/mL
[4]
  Activity: 88%
[5]
  Activity: 100%
[6]
  Activity: 62%
[7]
  Activity: 104%
[8]
  Activity: 100%
[9]
  Activity: 104%

## COc1c2ccccc2nc2oc3ccccc3c12
[10]
  inhibition (INH): 99%
[1]
  MIC: < 0.2 µg/mL
[2]
  IC50: 11.77 µg/mL (≈ 47.2 µM)
[3]
  Selectivity Index: >58.85
[4]
  Activity: 92%
[5]
  Activity: 102%
[6]
  Activity: 68%
[7]
  Activity: 90%
[8]
  Activity: 98%
[9]
  Activity: 98%

## c1ccc(Nc2c3ccccc3nc3oc4ccccc4c23)cc1
[1]
  MIC: 5.35 µg/mL (≈ 17.2 µM)
[2]
  IC50: 6.14 µg/mL (≈ 19.8 µM)
[3]
  Selectivity Index: 1.15
[4]
  Activity: 44%
[5]
  Activity: 118%
[6]
  Activity: 53%
[7]
  Activity: 104%
[8]
  Activity: 76%
[9]
  Activity: 118%

## CCOc1c2ccccc2nc2oc3ccccc3c12
[1]
  MIC: 1.44 µg/mL (≈ 5.47 µM)
[2]
  IC50: 10.34 µg/mL (≈ 39.3 µM)
[3]
  Selectivity Index: 7.18
[4]
  Activity: 77%
[5]
  Activity: 99%
[6]
  Activity: 84%
[7]
  Activity: 92%
[8]
  Activity: 90%
[9]
  Activity: 86%

## Nc1c2ccccc2nc2oc3ccccc3c12
[1]
  MIC: > 100 µg/mL
[4]
  Activity: 113%
[5]
  Activity: 114%
[6]
  Activity: 107%
[7]
  Activity: 110%
[8]
  Activity: 72%
[9]
  Activity: 84%

## COc1ccc(Nc2c3ccccc3nc3oc4ccccc4c23)cc1
[1]
  MIC: 2.63 µg/mL (≈ 7.73 µM)
[2]
  IC50: 3.63 µg/mL (≈ 10.7 µM)
[3]
  Selectivity Index: 1.38
[4]
  Activity: 35%
[5]
  Activity: 109%
[6]
  Activity: 17%
[7]
  Activity: 83%
[8]
  Activity: 87%
[9]
  Activity: 111%
